Reference: ChEMBL document CHEMBL3864174, “Scaffold-Hopping of Aurones: 2-Arylideneimidazo[1,2-a]pyridinones as Topoisomerase IIα-Inhibiting Anticancer Agents” (ACS Med Chem Lett, 2016)
Values belong to the compound of their own block, whether it stands above or below them. Active and inactive are the calls of the source. The calls are words filed in the database; no cut-off is given here.

Tests used:
[1] = molecular target: DNA topoisomerase 2-alpha (Homo sapiens) (UniProt P11388); experiment: Inhibition of human Topo2alpha-mediated kDNA decatenation at 100 uM after 30 mins by SDS-based agarose gel electrophoresis
[2] = (§1) Cytotoxicity against HEK293T cells assessed as cells growth inhibition after 48 hrs by MTT assay; assay type: functional, cell-based; settings: Homo sapiens, HEK-293T
Summary of the method: (§2)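 MTT colorimetric assay. HEK-293T (kidney line) and VERO cells were tested, and the IC50 was taken as the concentration giving 50% growth inhibition.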

[3] = Cytotoxicity against African green monkey Vero cells assessed as cells growth inhibition after 48 hrs by MTT assay; assay type: toxicity, cell-based, Chlorocebus sabaeus; settings: for IC50 at 48 h: African green monkey (Chlorocebus sabaeus), Vero cells; for Activity: chlorocebus sabaeus, vero, 48 h; summary of the method: as §2
[4] = (§3) Cytotoxicity against HEK293T cells assessed as reduction in colony formation after 48 hrs by crystal violet-staining based assay; assay type: functional; settings: Homo sapiens, HEK-293T, read-out: LC50 (the source's name)
[5] = Cytotoxicity against African green monkey Vero cells assessed as reduction in colony formation after 48 hrs by crystal violet-staining based assay; assay type: toxicity, cell-based; settings: chlorocebus sabaeus; for CC50 at 48 h: Vero cells, read-out: LC50; for Activity: vero, 48 h
MCF7 [6] = experiment: Cytotoxicity against human MCF7 cells assessed as reduction in colony formation after 48 hrs by crystal violet-staining based assay; assay type: functional, cell-based
[7] = molecular target: DNA topoisomerase 2-alpha (Homo sapiens) (UniProt P11388); experiment: Poison activity at human Topo2alpha using pUC19 as substrate assessed as DNA cleavage-complex formation at 100 uM measured after 20 mins by ethidium bromide staining based SDS-agarose gel electrophoresis
[8] = Binding affinity to DNA (unknown origin) assessed as occurrence of hypochromism after 1 hr by UV-Vis spectrophotometric analysis
Summary of the method: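 UV absorption of DNA near 260 nm, recorded with and without increasing compound concentrations; hypochromism was taken as the binding read-out.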

HEK-293T [9] = experiment: as §1; assay type: functional, cell-based; settings: Homo sapiens; summary of the method: as §2
MCF7 [10] = experiment: Cytotoxicity against human MCF7 cells assessed as cells growth inhibition after 48 hrs by MTT assay; assay type: functional, cell-based
[11] = Cytotoxicity against human MDA-MB-231 cells assessed as reduction in cell viability after 48 hrs by MTT assay; assay type: functional, cell-based; settings: MDA-MB-231, 48 h
[12] = Cytotoxicity against human MDA-MB-468 cells assessed as reduction in cell viability after 48 hrs by MTT assay; assay type: functional, cell-based; settings: MDA-MB-468, 48 h
HEK-293T [13] = experiment: as §3; assay type: functional; settings: Homo sapiens
[14] = Cell cycle arrest in human MCF7 cells assessed as accumulation at subG1 phase at 100 nM after 48 hrs by propidium iodide-staining based FACS analysis (reference value: 0.8 +/- 0.1 %); assay type: functional
[15] = Cell cycle arrest in human MCF7 cells assessed as accumulation at G2/M phase at 70 nM after 48 hrs by propidium iodide-staining based FACS analysis (reference value: 41 +/- 2.8 %); assay type: functional
[16] = Inhibition of tubulin polymerization in human MCF7 cells assessed as suppression of protein assembly after 15 mins by spectrophotometric analysis; assay type: cell-based
MCF7 [17] = experiment: Inhibition of topoisomerase in human MCF7 cell nuclear lysates assessed as reduction in relaxation of supercoiled plasmid DNA NFkB substrate at 10 to 70 nM after 30 mins by ethidium bromide-staining based agarose gel electrophoresis
Summary of the method: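 Ex vivo topoisomerase assay using MCF-7 nuclear lysate with NFkB plasmid as substrate. Compound ranged from 10 nM to 75 nM, with lanes for plasmid alone and untreated lysate, and an etoposide lane at 45 µM.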

[18] = Cell cycle arrest in human MCF7 cells assessed as accumulation at G2/M phase at 2000 nM after 48 hrs by propidium iodide-staining based FACS analysis; assay type: functional
[19] = Cell cycle arrest in human MCF7 cells assessed as accumulation at G0 phase at 2000 nM after 48 hrs by propidium iodide-staining based FACS analysis; assay type: functional

Sequence of DNA topoisomerase 2-alpha (Homo sapiens) (P11388 whole entry): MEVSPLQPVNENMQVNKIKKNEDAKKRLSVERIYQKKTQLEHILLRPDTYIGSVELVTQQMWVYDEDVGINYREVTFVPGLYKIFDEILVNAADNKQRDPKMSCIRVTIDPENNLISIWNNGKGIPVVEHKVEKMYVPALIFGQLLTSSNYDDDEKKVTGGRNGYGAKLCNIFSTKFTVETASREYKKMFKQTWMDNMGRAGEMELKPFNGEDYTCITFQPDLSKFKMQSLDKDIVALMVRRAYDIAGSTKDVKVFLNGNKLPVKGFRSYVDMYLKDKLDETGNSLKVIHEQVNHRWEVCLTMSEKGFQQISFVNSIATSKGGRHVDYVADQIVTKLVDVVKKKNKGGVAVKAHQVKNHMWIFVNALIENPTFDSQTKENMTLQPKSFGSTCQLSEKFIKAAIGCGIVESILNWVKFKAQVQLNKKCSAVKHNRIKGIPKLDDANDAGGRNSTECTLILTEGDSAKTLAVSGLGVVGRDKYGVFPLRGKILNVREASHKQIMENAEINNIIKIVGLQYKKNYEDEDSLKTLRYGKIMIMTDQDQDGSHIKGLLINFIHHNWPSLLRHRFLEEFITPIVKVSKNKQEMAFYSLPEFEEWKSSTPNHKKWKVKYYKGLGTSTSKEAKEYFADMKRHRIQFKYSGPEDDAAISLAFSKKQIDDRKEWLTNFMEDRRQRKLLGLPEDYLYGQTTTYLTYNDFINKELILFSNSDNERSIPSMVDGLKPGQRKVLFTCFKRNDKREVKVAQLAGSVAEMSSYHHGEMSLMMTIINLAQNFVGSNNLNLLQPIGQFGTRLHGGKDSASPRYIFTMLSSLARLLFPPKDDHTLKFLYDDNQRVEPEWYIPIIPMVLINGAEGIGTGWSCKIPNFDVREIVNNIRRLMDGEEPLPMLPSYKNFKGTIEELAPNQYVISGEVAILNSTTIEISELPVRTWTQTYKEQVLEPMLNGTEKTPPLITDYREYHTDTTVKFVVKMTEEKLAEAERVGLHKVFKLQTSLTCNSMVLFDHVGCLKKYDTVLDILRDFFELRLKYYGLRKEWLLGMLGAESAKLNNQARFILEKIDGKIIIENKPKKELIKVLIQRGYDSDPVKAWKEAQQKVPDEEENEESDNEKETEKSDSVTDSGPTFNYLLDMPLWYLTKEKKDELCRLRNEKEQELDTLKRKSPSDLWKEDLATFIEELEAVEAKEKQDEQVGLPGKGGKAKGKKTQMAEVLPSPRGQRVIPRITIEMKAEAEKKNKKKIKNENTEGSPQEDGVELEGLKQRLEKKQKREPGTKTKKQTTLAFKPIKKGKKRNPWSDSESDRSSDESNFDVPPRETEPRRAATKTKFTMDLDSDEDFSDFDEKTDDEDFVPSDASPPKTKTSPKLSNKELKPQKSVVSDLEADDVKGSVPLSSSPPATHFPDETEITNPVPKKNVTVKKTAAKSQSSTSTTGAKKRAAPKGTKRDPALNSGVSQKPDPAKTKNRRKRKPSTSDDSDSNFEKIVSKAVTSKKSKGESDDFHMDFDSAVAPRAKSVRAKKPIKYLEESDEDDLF

inhibition [1]: Active
Structure (SMILES): CC1=CN2C(=O)/C(=C/c3ccc(Cl)cc3)N=C2C=C1

Structure (SMILES): COc1cc(/C=C2\N=C3C=CC=CN3C2=O)cc(OC)c1OC
IC50 [2]: 0.01 µM | IC50 at 48 h [3]: 0.2 µM | CC50 [4]: 0.055 µM | CC50 at 48 h [5]: 1 µM | Activity (MCF7 [6]): Active

inhibition [1]: Active
Structure (SMILES): COc1cc([C@@H]2c3cc4c(cc3[C@@H](O[C@@H]3O[C@@H]5CO[C@@H](C)O[C@H]5[C@H](O)[C@H]3O)[C@H]3COC(=O)[C@H]23)OCO4)cc(OC)c1O [ETOPOSIDE]
IC50 [2]: 22 µM | IC50 at 48 h [3]: 50 µM

Structure (SMILES): COc1cccc(/C=C2\N=C3C=CC=CN3C2=O)c1
inhibition [1]: Active | IC50 [2]: 0.08 µM | IC50 at 48 h [3]: 1.5 µM | CC50 [4]: 0.075 µM | CC50 at 48 h [5]: 1.5 µM | Activity (MCF7 [6]): Active

Structure (SMILES): O=C1/C(=C/c2ccc(Br)cc2)N=C2C=CC=CN12
inhibition [1]: Active | Activity [7]: Active | Kb [8]: 2.5e+06 M⁻¹ | IC50 [2]: 0.045 µM | growth inhibition (GI) (HEK-293T [9]): Dose-dependent effect | IC50 at 48 h [3]: 0.2 µM | Activity [3]: Dose-dependent effect | growth inhibition (GI) (MCF7 [10]): Dose-dependent effect | IC50 [11]: 0.076 µM | IC50 [12]: 0.07 µM | CC50 [4]: 0.02 µM | Activity (HEK-293T [13]): Dose-dependent effect | CC50 at 48 h [5]: 1.5 µM | Activity [5]: Dose-dependent effect | Activity (MCF7 [6]): Dose-dependent effect | Activity [14]: 19.9% | Activity [15]: 33.2% | IC50 [16]: 0.06 µM | inhibition (MCF7 [17]): Active

inhibition [1]: Active
Structure (SMILES): O=C1/C(=C/c2ccc(Cl)cc2)N=C2C(Br)=CC(Br)=CN12

Structure (SMILES): O=C1/C(=C/c2ccc(O)cc2)N=C2C=CC=CN12
IC50 [2]: 0.04 µM | IC50 at 48 h [3]: 1.5 µM | CC50 [4]: 0.05 µM | CC50 at 48 h [5]: 1.5 µM | Activity (MCF7 [6]): Active

Structure (SMILES): COc1ccc(OC)c(/C=C2\N=C3C=CC=CN3C2=O)c1
inhibition [1]: Active | IC50 [2]: 0.15 µM | IC50 at 48 h [3]: 1.5 µM | CC50 [4]: 0.06 µM | CC50 at 48 h [5]: 1.5 µM | Activity (MCF7 [6]): Active

inhibition [1]: Active
Structure (SMILES): O=C1/C(=C/c2ccc(Cl)cc2)N=C2C=CC(Br)=CN12

inhibition [1]: Active
Structure (SMILES): CN(C)c1ccc(/C=C2\N=C3C=CC=CN3C2=O)cc1

Structure (SMILES): COc1ccc(/C=C\c2cc(OC)c(OC)c(OC)c2)cc1O [COMBRETASTATIN A4]
Activity [18]: Active | Activity [19]: Active | IC50 [16]: 2.5 µM

Structure (SMILES): O=C1/C(=C/c2ccc(Br)cc2)Oc2ccccc21
inhibition [1]: Active | IC50 [2]: 0.9 µM | growth inhibition (GI) (HEK-293T [9]): Dose-dependent effect | IC50 at 48 h [3]: 2.4 µM | Activity [3]: Dose-dependent effect | growth inhibition (GI) (MCF7 [10]): Dose-dependent effect | IC50 [11]: 0.6 to 0.84 µM | IC50 [12]: 0.6 to 0.84 µM | Activity (HEK-293T [13]): Dose-dependent effect | Activity [5]: Dose-dependent effect | Activity (MCF7 [6]): Dose-dependent effect

Structure (SMILES): O=C1/C(=C/c2ccc(Cl)cc2)N=C2C=CC(Cl)=CN12
inhibition [1]: Active | IC50 [2]: 0.045 µM | IC50 at 48 h [3]: 1.5 µM | CC50 [4]: 0.04 µM | CC50 at 48 h [5]: 1.5 µM | Activity (MCF7 [6]): Active

Structure (SMILES): COc1ccc(/C=C2\N=C3C=CC(Cl)=CN3C2=O)cc1
IC50 [2]: 0.08 µM | IC50 at 48 h [3]: 1.5 µM | CC50 [4]: 0.04 µM | CC50 at 48 h [5]: 1.5 µM | Activity (MCF7 [6]): Active

Structure (SMILES): O=C1/C(=C/c2ccc(Cl)cc2)N=C2C=CC=CN12
inhibition [1]: Active | IC50 [2]: 0.03 µM | IC50 at 48 h [3]: 0.2 µM | CC50 [4]: 0.04 µM | CC50 at 48 h [5]: 1.5 µM | Activity (MCF7 [6]): Active

Structure (SMILES): COc1ccc(/C=C2\Oc3ccccc3C2=O)cc1 [4'-METHOXY-AURONE]
inhibition [1]: Active | IC50 [2]: 0.7 µM | growth inhibition (GI) (HEK-293T [9]): Dose-dependent effect | IC50 at 48 h [3]: 2.5 µM | Activity [3]: Dose-dependent effect | growth inhibition (GI) (MCF7 [10]): Dose-dependent effect | IC50 [11]: 0.6 to 0.84 µM | IC50 [12]: 0.6 to 0.84 µM | Activity (HEK-293T [13]): Dose-dependent effect | Activity [5]: Dose-dependent effect | Activity (MCF7 [6]): Dose-dependent effect
